Screens from PubChem BioAssay.
Rows were chosen to be rich in hits. Some 1.4% of all compounds tested hit in one or more screens of this group.
NR1D1 modulator: modulators of Rev-erb alpha DNA binding, primary screen, biochemical, FITC-DNA, fluorescence polarization, uHTS; Nuclear receptor subfamily 1 group D member 1 (Homo sapiens), P20393; Rev-erbα–FITC-DNA binding, 90 min; activity, % at 10 µM; hit rate 0.79% among 370,000; AID 1259318, 2017;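 active = activity above about 14%, limit read from the data; passing the limit was not always enough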;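 also: 0% = DMSO wells with 35 nM protein and 100% = DMSO wells with 750 nM protein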
NR2E3 ag-1: inhibitors of NR2E3-RetCOR corepressor binding, primary screen, NR2E3 agonist project, biochemical, TR-FRET, GST-NR2E3, biotin-RetCOR. Photoreceptor-specific nuclear receptor (Homo sapiens), Q9Y5X4. 1536-well. inhibition of corepressor binding, % at 4.78 µM. hit rate 0.12% among 320,000. AID 2300, 2010;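 active = percent inhibition above the cutoff of mean plus 3 SD of all tested compounds, set per screening campaign, cut at about 20% in these data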;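 also: 0% = DMSO wells and 100% = biotin wells as full block of FRET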
Target sequence (Q9Y5X4 whole entry, looked up): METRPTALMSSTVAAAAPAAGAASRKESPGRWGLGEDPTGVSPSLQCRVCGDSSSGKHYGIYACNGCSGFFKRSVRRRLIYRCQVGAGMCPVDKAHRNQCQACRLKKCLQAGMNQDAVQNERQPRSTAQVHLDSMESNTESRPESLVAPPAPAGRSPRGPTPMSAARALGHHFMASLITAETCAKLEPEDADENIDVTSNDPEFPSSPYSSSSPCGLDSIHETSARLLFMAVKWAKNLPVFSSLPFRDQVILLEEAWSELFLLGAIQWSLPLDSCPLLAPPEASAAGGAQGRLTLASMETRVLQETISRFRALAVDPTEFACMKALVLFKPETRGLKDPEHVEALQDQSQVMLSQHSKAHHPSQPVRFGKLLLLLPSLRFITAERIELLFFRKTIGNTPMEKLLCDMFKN
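System: GST-tagged NR2E3 plus biotinylated RetCOR corepressor; Amount: 1.35 nM GST-tagged NR2E3 final; Dosing: single nominal compound dose of 4.8 µM; Schedule: 5 h incubation at 4 °C; Technique: TR-FRET with europium anti-GST and streptavidin-D2, 340 nm excitation; Controls: biotin wells as high control, 0.6% DMSO wells as low control.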
NR2E3 ag-2: NR2E3 agonists in two-hybrid cells, primary screen, cell-based, luminescence, CHO-S, Gal4-NCOR/VP16-NR2E3; Photoreceptor-specific nuclear receptor (Homo sapiens), Q9Y5X4; AID 602229, 2012; luciferase; inhibition of corepressor binding, % at 3.98 µM; hit rate 0.35% among 360,000;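 active = inhibition above the mean of all tested compounds plus 3 SD, cut at about 70% in these data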;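 also: 0% = DMSO with NR2E3 transfected cells and 100% = cells lacking NR2E3 construct; higher means lower luciferase signal from less NR2E3 corepressor binding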
PG9 Ab binder: binders of HIV-1 gp120 antibody PG9, primary screen, biochemical, TR-FRET; TR-FRET gp120-PG9 antibody binding; inhibition, % at 6.7 µM; hit rate 0.43% among 360,000; in the data active = inhibition above about 8.5%
Rev-erbA confirm: modulators of Rev-erb alpha DNA binding, confirmation, biochemical, FITC-DNA, fluorescence polarization, single point. activation, % at 25 µM. 90 min. hit rate 61% among 3,000. shares compounds with NR1D1 modulator;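 active = activation at or above a set limit, or at least 3 SD above the negative control mean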;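 also: 0% = 35 nM protein with DMSO and 100% = 750 nM protein high control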
RORg DNA counter: modulation of RORgamma DNA binding, dose response, counter-screen for Rev-erb alpha modulator project, biochemical, fluorescence polarization, FITC-DNA; purified RORgamma protein-FITC-DNA binding; shares compounds with NR1D1 modulator; AID 1259320, 2017; hit rate 8% among 910; IC50, µM;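 active = Compounds whose fitted half-maximal concentration for disrupting protein-DNA binding is below 10 micromolar; the record names Rev-erb in its text, so the target is in doubt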
An asterisk follows results filed as active; i = inactive; x = no result shown.

SMILES	NR1D1 modulator	NR2E3 ag-1	NR2E3 ag-2	PG9 Ab binder	Rev-erbA confirm	others
O=C(Nc1ccnc(=O)[nH]1)c1sc2ccccc2c1Cl	37*	-1	-27	3	23*
CCOC(=O)CSc1nc(-c2ccccn2)ncc1OC	0	-4	-14	-1	x
O=c1[nH]cnc2cc(-c3ccc(Br)cc3)sc12	26*	6	-72	6	8
CCCc1nc2sc(C(=O)OCC)c(N)c2c2c1COC(C)(C)C2	48*	0	6	-1	25*
COc1ccc(C)cc1NC(=O)c1sc2ncnc(N3CCN(c4ccccn4)CC3)c2c1C	37*	1	-10	-1	3
COc1ccc(-c2nnn3c2nc(NCc2ccccc2)c2ccccc23)cc1	23*	2	-6	-2	17*
CC(C)c1ccc(CNC(=O)C2(C)CCCN2C)cc1 (centres undefined)	5	x	-2	0	x
COc1ccc(C(=O)NC(=S)Nc2ccc(S(=O)(=O)Nc3cc(C)on3)cc2)cc1OC	-3	3	4	1	x
COC(=O)c1ccc2nc(C3CCCCC3)c(Cc3ccccc3C(F)(F)F)n2c1	18*	x	-2	-3	12*
FC(F)(F)c1cc(-c2ccccc2)nc2nc(N3CCOCC3)sc12	24*	4	-6	1	8
O=C(O)CSc1nnnn1-c1ccc2c(c1)OCCO2	-5	3	-6	1	x
CCc1ccc(-n2c(Cc3ccccc3)n[nH]c2=S)cc1	-3	4	-22	2	x
Nn1c(SCc2cccc(Br)c2)nnc1-c1ccncc1	3	3	10	-1	x
COc1cc(C(=O)N2CCN(C(=O)CC(C)C)CC2)cc(OC)c1OC	-3	2	14	-1	x
COc1ccc2c(Cl)c(-c3nnc(SCC(=O)c4ccccc4)n3C)sc2c1	95*	-4	2	1	117*	RORg DNA counter=i
O=c1ccc(-c2ccccc2)nn1Cc1ccc(Cl)cc1	4	5	26	-2	x
Cc1nc(CS(=O)(=O)c2ccccc2)cc(Sc2ccc(Cl)cc2Cl)n1	-4	0	-84	-2	x
Cn1c2ccccc2c(=O)c2cc(C#Cc3ccccn3)ccc21	0	6	-126	1	x
C[C@@H]1CN([C@@H](C)CO)C(=O)CCCn2nncc2CO[C@H]1CN(C)S(=O)(=O)c1ccccc1C#N	2	x	-9	-2	x
Cc1ccc(C(=O)n2ccc3ccc(-c4ccc5ccn(Cc6ccccc6)c5c4)cc32)cc1	39*	x	x	x	27*
C=CCc1cc(C=O)cc(OC)c1OCc1ccc(C(=O)O)cc1	-6	2	-66	2	x
COc1ccccc1NC(=O)c1sc2nc(Cc3ccccc3)cc(C(F)(F)F)c2c1N	45*	2	-9	x	63*	RORg DNA counter=>40
COc1ccc(/C=C2\SC(=S)N(CCCC(=O)Nc3cccc(C(=O)O)c3)C2=O)cc1OC	4	-1	2	-4	x
COc1ccc(-n2c(SCC(=O)Nc3ccc(Oc4ccccc4)cc3)nnc2-c2ccccc2)cc1	1	x	x	x	x
N#Cc1c(-c2ccccc2)oc(=O)c2ccccc12	20*	4	-17	0	-2
SMILES	NR1D1 modulator	NR2E3 ag-1	NR2E3 ag-2	PG9 Ab binder	Rev-erbA confirm	others
O=C(COc1ccccc1)N/N=C/c1ccc2c(c1)OCO2	-1	0	17	-1	x
CC(=O)[C@@H]1[C@@H]2C(=O)N(Cc3ccccc3)C(=O)[C@@H]2C2c3ccccc3C=CN21 (some centres undefined)	26*	-1	-3	0	28*
CCCN1CCN(CCCNC(=O)C2CCN(c3nnc(-n4cccc4)s3)CC2)CC1	3	0	9	0	x
O=C(Nc1cccc2ccccc12)N1CCN(c2ccc(F)cc2)CC1	26*	-1	5	3	3
O=C(Nc1ccc(O)c2c(=O)cc(-c3ccccc3Cl)oc12)c1ccccc1Cl	1	2	-5	1	x
COc1ccc(CNC(=O)c2cc(=O)c3cc(C)c(C)cc3o2)cc1	-3	2	-2	2	x
OC(c1cccc(Cl)c1)c1ncc(-c2ccc3ccccc3c2)[nH]1 (centres undefined)	-3	x	-28	-1	x
CCS(=O)(=O)c1ccc(-c2cccc(NC(=O)COc3ccccc3)c2)nn1	8	-4	29	0	x
Cc1ccccc1OCC(=O)NCC(c1ccco1)N1CCCCC1 (centres undefined)	-4	-1	-20	0	x
CC1CCN(C(=O)c2[nH]cnc2C(=O)Nc2nccs2)CC1	0	1	-13	0	x
O=C(COc1ccc(-n2cnnn2)cc1)Nc1ccc(F)c(Cl)c1	7	x	-6	2	x
CC(=O)Nc1ccc(Nc2c3c4c(cccc4n(C)c2=O)C(=O)c2ccccc2-3)cc1	33*	3	12	-7	31*	RORg DNA counter=>40
COC(=O)[C@]12C[C@H](CC(=O)NCc3cccs3)C(=O)N(CCc3ccc(OC)c(OC)c3)C1=C[C@H](C(C)(C)C)O[C@@H]2C	-6	x	x	0	x
COc1cc(NC(=O)c2n[nH]c(=O)c3ccccc23)cc(OC)c1	26*	-2	13	7	20*
COc1ccc(-n2nc(C(=O)NCC(=O)Nc3cc(Cl)c(OC)cc3OC)c3ccccc3c2=O)cc1	53*	1	-6	1	50*	RORg DNA counter=>40
CCCCn1c(=O)[nH]c(=O)c2c1nc(-c1ccc(OCCC)c(OCC)c1)n2C	21*	0	-7	0	-6
O=C(NC1CCCN(c2ccc(C(F)(F)F)cn2)C1)c1cc(Cl)ccc1F (centres undefined)	20*	1	-21	0	13
Nc1cc(=O)[nH]c(SCc2cccc3ccccc23)n1	-5	0	-35	2	x
CCOC(=O)c1cc(-c2cc(OC)c(OC)c(OC)c2)nc2c1c(=O)[nH]c(=O)n2Cc1ccccc1	23*	1	-8	0	9
COCc1c(C(=O)Nc2nnc(C3CC3)s2)oc2ccccc12	-1	x	-23	-2	x
O=[N+]([O-])c1ccccc1N=Nc1ccc(O)cc1O	32*	x	23	-4	17*
